Measurements as given in the EternaBench riboswitch data.

Tested on: MS2 coat protein
Experiment: apparent Kd, MS2 coat protein; higher = weaker binding; RNA-MaP array; FMN 200 µM where present
Method in brief: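 Designs were transcribed by stalled E. coli RNA polymerase on Illumina sequencing-chip clusters. They were titrated with SNAP-549-labelled MS2 coat protein from 0.7 or 1.5 nM, doubling to 3 µM, without and then with constant ligand. Buffer: 100 mM Tris-HCl pH 7.5, 80 mM KCl, 4 mM MgCl2, BSA, DTT, yeast tRNA, Tween-20. Green signal was normalised to red-channel RNA signal and control-cluster median Fmax. Apparent Kd is the median of filtered per-cluster binding-curve fits.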

[1] = designed as: ON switch for flavin mononucleotide, no ligand
[2] = ligand present: flavin mononucleotide, designed as: ON switch for flavin mononucleotide
[3] = designed as: OFF switch for flavin mononucleotide, no ligand
[4] = ligand present: flavin mononucleotide, designed as: OFF switch for flavin mononucleotide

Row | Sequence | apparent Kd [1] | apparent Kd [2] | apparent Kd [3] | apparent Kd [4]
1 | AGAUGGUAUAUAGGAUAUCAUGUGCAAACAUGAGGAUCACCCAUGUAGAAACGUCAGUUUAAUAAUGAGAAGGAUAUACCAUCU | 31.9 nM | 11.5 nM | – | –
2 | CUCGGACAUGAGGAUCACCCAUGUGAGGAUAUGGCGCGAUCGUCGAAAGACGAUAGCGCCAGAAGGCACAAAUG | – | – | 65.4 nM | 195 nM
3 | UAGGUCAUCUGAGGAUAUCGAACUCAAAGGCUACGAGAAGGCAGACUGACAUGAGGAUCACCCAUGUACCGGGAAGAUGCCUCC | – | – | 14.6 nM | 130 nM
4 | CUCUUGUUAGGAUAUCAAACCGGCAGCGGAGCCGCCGGAAGUGAGAAGGGACAUGAGGAUCACCCAUGUAAGAA | – | – | 81.6 nM | 256 nM
5 | CUCAUGUGCGUCGGCAAGUUAACACAGGAUAUCCGAGAAAACAUGAGGAUCACCCAUGUAACUUCGGAGAAGGGUGAUGAGAGA | 64.9 nM | 23.1 nM | – | –
6 | CGUGAACAUGAGGAUCACCCAUGUGAAAAACGUAGAGGAUAUGUCACAUGAGUGUAAAAGACAGAAGGCUAUCGUG | 151 nM | 27.1 nM | – | –
7 | GUAGCAUAAUCAGGAUAUUCAGCGAAUAGAUAGACAUGAGGAUCACCCAUGUGGCGAAAGCCUCGGGAGAAGGGAUAAUGCUAC | 168 nM | 54 nM | – | –
8 | AUUAUUUUGUAGAAGGACGACUAUUAAUUUUUCGUAGGAUAUACUAUUUACAUGAGGAUCACCCAUGUUUAAAUGGAACAAUGU | – | – | 9.32 nM | 10.4 nM
9 | GGUGCGUAUGUGAGGAUAUGCUGGUCCUUGGAUCAGCAGAAGGCACAUGAGGAUCACCCAUGUGGUGUCGUACG | – | – | 68.9 nM | 516 nM
10 | AAUUAGGUCACAGGAUAUACAUCAUCCAUAGAUGUAGAAGGGUGUCAAAAUAAUAUCUGACAUGAGGAUCACCCAUGUUUCCAC | 19.5 nM | 8.97 nM | – | –
11 | UUGAUUUUGUAAGGAUAUACUCUGUGAUGAAGAGUAGAAGGUACUUACAUGAGGAUCACCCAUGUUUAACGAGAUACUAAUCGU | 62.8 nM | 31.3 nM | – | –
12 | AUAAAUCAUGUAGGAUAUGCGUGGCGAAGCUAUGCAGAAGGACAUGAGGAUCACCCAUGUCUUUCUGUCUGCGUACAGACAGGA | – | – | 23.9 nM | 115 nM
13 | GGAGCAACAUGAGGAUCACCCAUGUAGGAUAUCGCUAUUGUAAUCAUGAAACAUGAUUACAAUAGCGAGAAGGACAUAUGCUGG | – | – | 24.9 nM | 27.3 nM
14 | GGUACUCAAAGAGUACCAAUACGAACAUGAGGAUCACCCAUGUAGGAUAUGCUACUCAAAGAGUAGCAGAAGGACAUGUGCCUG | – | – | 17.9 nM | 95.1 nM
15 | UCGAACGGAAACAAAGUAAAUAGACAUGAGGAUCACCCAUGUAAGGAUAUGCCUACUAAAAGUAGGCAGAAGGUACGCGUUCGA | – | – | 16.5 nM | 20.7 nM
16 | GGUACUCAAAGAGUACUGUUUUGAACAUGAGGAUCACCCAUGUAGGAUAUGCGAGUUUUGAAUUUGCAGAAGGACAUUUUUAGC | – | – | 17.2 nM | 18.9 nM
17 | UGGUACAUGGGAGGAUAUCAUGUAGUAACAUGAGGAUCACCCAUGUCGAUGGAGACAUCGGAGAUUGAGAAGGCCCAUGUACCU | 921 nM | 32.5 nM | – | –
18 | ACAUGUCGUGAGAAGGACGGCGUGCAUAGCGCCGUAGGAUAUCAAGACAUGAGGAUCACCCAUGUACGCGUGUCCAGCCGUGCU | – | – | 65.2 nM | 342 nM
19 | UUGUUAUGUGUAGGAUAUGCAUAUUAUUAUUAUGCAGAAGGACAUGAGGAUCACCCAUGUGUAUUAUUAUUAUAUAUUAUAUAU | – | – | 23.9 nM | 35.9 nM
20 | CACUCACAUGAGGAUCACCCAUGUCCUAGCAGGUCAGGAUAUAGCUCGGAUGCGUUCAGUCUAGAAGGGACACGUU | 156 nM | 111 nM | – | –
21 | GUAGCAUACCGAGGAUAUUCAUACCGGAAACGGACAUGAGGAUCACCCAUGUGGCGAAAGCCUUGGGAGAAGGCGGUAUGCUAC | 638 nM | 22.8 nM | – | –
22 | GUCAUGUAAGGAUAUCUUACAUGUGACUUCGGUCACUGUCGAGAGAAGGUACAUGAGGAUCACCCAUGUUCGAC | – | – | 17.3 nM | 24 nM
23 | AGUCGGAGCAGAGGAUAUAUACAUGAGGAUCACCCAUGUAAAGAUCAAAGCUGGAAACAGCAAGUAUAGAAGGCUGCUCCGACA | – | – | 90.5 nM | 271 nM
24 | UUGUUAAGAGGAUAUACAUGAGGAUCACCCAUGUGAGAAGUCCAGGGCGUAUUUUCUUGUAGAAGGUUUAGCCC | – | – | 25.1 nM | 15.8 nM
25 | GGGUACAUCGGAGGAUAUCAUGUAAAUACAUGAGGAUCACCCAUGUCGAUGGAGACAUCGGAGAUUGAGAAGGCCGUUGUACCG | 168 nM | 9.18 nM | – | –
26 | AUUUAUGGCCAGAAGGACAUGAGGAUCACCCAUGUAGGAUAUGGACGAUUUUGCUCGGUGGUUCGUUUAGGAAGCACCGGUGGU | 9.59 nM | 7.02 nM | – | –
27 | GUUUUGGUAGGAUAUACAUGAGGAUCACCCAUGUCCCACCCGUUACCUAUGACCAUAUGUAGAAGGACCAUUUG | – | – | 22.2 nM | 28.2 nM
